# Results reported in ChEMBL document CHEMBL1141674, “Effects of 3-(4'-geranyloxy-3'-methoxyphenyl)-2-trans propenoic acid and its ester derivatives on biofilm formation by two oral pathogens, Porphyromonas gingivalis and Streptococcus mutans” (2008).
# Calls of active or inactive are those of the source. The calls are words filed in the database; no cut-off is given here.
# Experiments:
# [1] = test system: Porphyromonas gingivalis; assay: Antimicrobial activity against Porphyromonas gingivalis ATCC 33277 assessed as bacterial growth at 31.2 ug/ml after 4 hrs by XTT assay relative to control; format: functional; details: in the assay text read “after 48 hrs by absorbance at 660 nm” for “after 4 hrs by XTT assay”
# [2] = test system: Streptococcus mutans; assay: Antimicrobial activity against Streptococcus mutans ATCC 25175 assessed as effect on bacterial growth after 4 hrs by XTT assay relative to control; format: functional, organism-based
# [3] = test system: Porphyromonas gingivalis; assay: Antimicrobial activity against Porphyromonas gingivalis ATCC 33277 assessed as bacterial growth at 3.9 ug/ml after 4 hrs by XTT assay relative to control; format: functional
# Outline: (§1)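 P. gingivalis biofilms were pre-grown for 48 h (24 h THB-HK culture diluted to OD660 0.07, 37 °C, anaerobic). They were then exposed to compound dilutions for 4 h at 37 °C under anaerobiosis. Viability was read by XTT reduction: fresh reagent of 12.5 parts XTT (1 mg/ml stock in PBS) to 1 part menadione (1 mM stock in acetone), 1 h at 37 °C, A490.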
# [4] = test system: Porphyromonas gingivalis; assay: Antimicrobial activity against Porphyromonas gingivalis ATCC 33277 assessed as bacterial growth at 15.6 ug/ml after 4 hrs by XTT assay relative to control; format: functional; details: in the assay text read “after 48 hrs by absorbance at 660 nm” for “after 4 hrs by XTT assay”
# [5] = test system: Porphyromonas gingivalis; assay: Antimicrobial activity against Porphyromonas gingivalis ATCC 33277 assessed as bacterial growth at 7.8 ug/ml after 4 hrs by XTT assay relative to control; format: functional; outline: as §1
# [6] = test system: Porphyromonas gingivalis; assay: Antimicrobial activity against Porphyromonas gingivalis ATCC 33277 assessed as bacterial growth at 125 ug/ml after 48 hrs by absorbance at 660 nm relative to control
# [7] = test system: Porphyromonas gingivalis; assay: Antimicrobial activity against Porphyromonas gingivalis ATCC 33277 assessed as bacterial growth at 62.5 ug/ml after 4 hrs by XTT assay relative to control; format: functional; details: in the assay text read “after 48 hrs by absorbance at 660 nm” for “after 4 hrs by XTT assay”
# [8] = test system: Porphyromonas gingivalis; assay: Antimicrobial activity against Porphyromonas gingivalis ATCC 33277 assessed as bacterial growth at 125 ug/ml after 4 hrs by XTT assay relative to control; format: functional; details: in the assay text read “after 48 hrs by absorbance at 660 nm” for “after 4 hrs by XTT assay”
# [9] = test system: Porphyromonas gingivalis; assay: Antimicrobial activity against Porphyromonas gingivalis ATCC 33277 assessed as bacterial growth at 15.6 ug/ml after 48 hrs by absorbance at 660 nm relative to control
# [10] = test system: Porphyromonas gingivalis; assay: Antimicrobial activity against Porphyromonas gingivalis ATCC 33277 assessed as inhibition of biofilm formation at 31.3 ug/ml after 48 hrs; format: functional; parameters: scale not given: the % may be the effect or the level left
# Outline: (§2)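 A 24 h P. gingivalis culture in THB-HK was diluted to OD660 0.07 and mixed 1:1 with serial compound dilutions in THB-HK; untreated wells served as controls. Plates were held 48 h at 37 °C anaerobically and growth was read at A660. Washed biofilms were stained with 0.04% crystal violet for 15 min, eluted with 95% ethanol and read at A550. Triplicates; mean ± SD of two independent experiments.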
# [11] = test system: Streptococcus mutans; assay: Antimicrobial activity against Streptococcus mutans ATCC 25175 assessed as inhibition of biofilm formation at 3.9 ug/ml after 48 hrs; format: functional, organism-based
# [12] = test system: Porphyromonas gingivalis; assay: Antimicrobial activity against Porphyromonas gingivalis ATCC 33277 assessed as inhibition of biofilm formation after 48 hrs; format: functional; details: ATCC 33277, 48 h; outline: as §2
# [13] = test system: Streptococcus mutans; assay: Antimicrobial activity against Streptococcus mutans ATCC 25175 assessed as inhibition of biofilm formation after 48 hrs; format: functional; details: ATCC 25175, 48 h
# [14] = test system: Porphyromonas gingivalis; assay: Antimicrobial activity against Porphyromonas gingivalis ATCC 33277 assessed as bacterial growth at 62.5 ug/ml after 48 hrs by absorbance at 660 nm relative to control
# [15] = test system: Porphyromonas gingivalis; assay: Antimicrobial activity against Porphyromonas gingivalis ATCC 33277 assessed as bacterial growth at 31.2 ug/ml after 48 hrs by absorbance at 660 nm relative to control
MIC [12],MIC [13],Structure (SMILES),Activity [1],Activity [2],Activity [3],Activity [4],Activity [5],Activity [6],Activity [7],Activity [8],Activity [9],Activity [10],Activity [11],Activity [14],Activity [15]
–,–,O=C1C=C(O)C(=O)c2ccccc21 [LAWSONE],86%,inactive,103%,92%,100%,49%,79%,–,–,–,–,–,–
–,–,COc1cc(/C=C/C(=O)O)ccc1OC/C=C(\C)CCC=C(C)C,15%,inactive,81%,–,68%,–,9%,13%,34%,80%,Active,–,–
–,–,Oc1ccc(O)cc1 [HYDROQUINONE],17%,inactive,45%,15%,27%,14%,13%,–,–,–,–,–,–
6 µM,3 µM,N=C(NCCCCCCNC(=N)NC(=N)Nc1ccc(Cl)cc1)NC(=N)Nc1ccc(Cl)cc1 [CHLORHEXIDINE],–,–,–,–,–,–,–,–,–,–,–,–,–
–,–,COc1cc(/C=C/C(=O)Oc2ccccc2OC)ccc1OC/C=C(\C)CCC=C(C)C,28%,inactive,61%,22%,25%,–,25%,32%,–,–,–,–,–
–,–,COC(=O)c1ccc(OC(=O)/C=C/c2ccc(OC/C=C(\C)CCC=C(C)C)c(OC)c2)c(OC)c1,72%,inactive,98%,76%,87%,40%,–,–,–,–,–,49%,–
–,–,COc1cc(/C=C/C(=O)OC2=CC(=O)c3ccccc3C2=O)ccc1OC/C=C(\C)CCC=C(C)C,–,inactive,110%,105%,124%,–,16%,17%,–,–,–,–,34%
